The text below walks through data of ChEMBL document CHEMBL2150894, “Synthesis and anti-staphylococcal activity of new 4-diazopyrazole derivatives” (2012).

≈ marks a conversion by molar mass, not a printed value. Calls of active or inactive are those of the source. The rule behind the calls is not given here.

Common to all, as to assay type: functional
For assay [1], the system named is Staphylococcus aureus. Put plainly: Antibacterial activity against Staphylococcus aureus isolate 723 obtained from veterinary sample after 24 hrs by broth microdilution method. The following applies: isolate 723, 24 h. An outline of the steps: (§1)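 Broth microdilution in Mueller Hinton broth with twofold serial dilutions spanning 50 to 0.001. Each well received inoculum from a 24 h culture containing about 10⁶ cfu mL⁻¹, then incubated at 37 °C for 24 h. MIC was the lowest concentration whose OD570 matched the broth-only negative control. Veterinary isolates came from milk and food samples (IZS Sicily collection).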
A general note: In broth dilution the organism is exposed to a series of concentrations in liquid medium.

In assay [2] the test system is Staphylococcus aureus. Put plainly: Antibacterial activity against Staphylococcus aureus isolate 100 obtained from veterinary sample after 24 hrs by broth microdilution method. The following applies: isolate 100, 24 h. An outline of the steps:
as §1

For assay [3], the system named is Staphylococcus aureus. Put plainly: Antibacterial activity against Staphylococcus aureus isolate 708 obtained from veterinary sample after 24 hrs by broth microdilution method. As to conditions: isolate 708, 24 h. An outline of the steps: as §1
Assay [4] concerns Staphylococcus aureus. Put plainly: Antibacterial activity against Staphylococcus aureus ATCC 29213 after 24 hrs by broth microdilution method. As to conditions: ATCC 29213, 24 h. In short, it runs like this: as §1
Assay [5] relates to Staphylococcus aureus. Nature of the assay: Antibacterial activity against Staphylococcus aureus ATCC 6538 after 24 hrs by broth microdilution method. As to conditions: ATCC 6538, 24 h. In short, it runs like this: as §1
For assay [6], the system named is Staphylococcus aureus. Put plainly: Antibacterial activity against Staphylococcus aureus ATCC 25923 after 24 hrs by broth microdilution method. The following applies: ATCC 25923, 24 h. In short, it runs like this: as §1
For assay [7], the system named is Staphylococcus aureus. Put plainly: Antibacterial activity against Staphylococcus aureus isolate 722 obtained from veterinary sample after 24 hrs by broth microdilution method. As to conditions: isolate 722, 24 h. In short, it runs like this:
as §1

In assay [8] the test system is Staphylococcus aureus. Nature of the assay: Antibacterial activity against Staphylococcus aureus isolate 357 obtained from veterinary sample after 24 hrs by broth microdilution method. As to conditions: isolate 357, 24 h. An outline of the steps:
as §1

Assay [9] concerns Staphylococcus aureus. Put plainly: Antibacterial activity against Staphylococcus aureus isolate 712 obtained from veterinary sample after 24 hrs by broth microdilution method. The following applies: isolate 712, 24 h. An outline of the steps: as §1
For assay [10], the system named is Staphylococcus aureus. Put plainly: Antibacterial activity against methicillin-resistant Staphylococcus aureus ATCC 43866.
In assay [11] the test system is Staphylococcus aureus. Put plainly: Antibacterial activity against methicillin-resistant Staphylococcus aureus ATCC 43866 assessed as inhibition of biofilm formation at 25 ug/mL.
Assay [12] has as its system Staphylococcus aureus. Nature of the assay: Antibacterial activity against Staphylococcus aureus ATCC 29213 assessed as inhibition of biofilm formation at 25 ug/mL.
Assay [13] concerns Staphylococcus aureus. Put plainly: Antibacterial activity against methicillin-resistant Staphylococcus aureus clinical isolate.
The test system of assay [14] is Staphylococcus epidermidis. Nature of the assay: Antibacterial activity against Staphylococcus epidermidis RP62A.
In assay [15] the test system is Staphylococcus aureus. Put plainly: Antibacterial activity against Staphylococcus aureus ATCC 29213. In short, it runs like this:
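Broth microdilution: twofold serial dilutions of compound (range 50 to 0.001) in Mueller Hinton broth, each well inoculated with bacterial suspension from a 24 h culture containing ~10⁶ cfu/mL. Incubated 37 °C for 24 h.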

Assay [16] deals with Staphylococcus epidermidis. Nature of the assay: Antibacterial activity against Staphylococcus epidermidis RP62A assessed as inhibition of biofilm formation at 25 ug/mL.
The subject of assay [17] is Staphylococcus epidermidis. Put plainly: Antibacterial activity against Staphylococcus epidermidis RP62A assessed as inhibition of biofilm formation.
In assay [18] the test system is Staphylococcus aureus. Nature of the assay: Antibacterial activity against Staphylococcus aureus ATCC 29213 assessed as inhibition of biofilm formation at 3.1 ug/mL.
For assay [19], the system named is Staphylococcus aureus. Put plainly: Antibacterial activity against Staphylococcus aureus isolate 708 obtained from veterinary sample assessed as inhibition of biofilm formation at 3.1 ug/mL.
Assay [20] has as its system Staphylococcus aureus. Nature of the assay: Antibacterial activity against Staphylococcus aureus ATCC 25923 assessed as inhibition of biofilm formation at 3.1 ug/mL.
For assay [21], the system named is Staphylococcus aureus. Put plainly: Antibacterial activity against Staphylococcus aureus ATCC 29213 by NCCLS method.

Take `Cc1nn(C)c([N-]C(=O)Nc2ccccc2)c1[N+]#N`: the MIC in [1] is 6.2 µg/mL (≈ 24.2 µM); in assay [2] it was 12.5 µg/mL (≈ 48.8 µM); in assay [3] it was 25 µg/mL (≈ 97.6 µM); in assay [4], 12.5 µg/mL (≈ 48.8 µM); in assay [5] it was 12.5 µg/mL (≈ 48.8 µM); in assay [6], 12.5 µg/mL (≈ 48.8 µM). Moreover, the MIC was found to be 25 µg/mL (≈ 97.6 µM) in [7], 6.2 µg/mL (≈ 24.2 µM) in assay [8] and 50 µg/mL (≈ 195 µM) in assay [9].

Consider `Cc1nn(C)c([N-]C(=O)c2ccc([N+](=O)[O-])cc2)c1[N+]#N`, for which the MIC worked out at 1.5 µg/mL (≈ 5.24 µM) in assay [10], 2 µg/mL (≈ 6.99 µM) in assay [13], 1.5 µg/mL (≈ 5.24 µM) in [14] and 1.5 µg/mL (≈ 5.24 µM) in [15]. Further, the inhibition at 25 µg/mL in [11], in assay [12] and in [16] was 69.7% each time.

Regarding `Cc1nn(C)c([N-]C(=O)c2ccc(Cl)cc2Cl)c1[N+]#N`, the MIC in [10] was found to be 1.5 µg/mL (≈ 4.84 µM); in assay [13], 2 µg/mL (≈ 6.45 µM); in [14], 1.5 µg/mL (≈ 4.84 µM); in assay [15] it was 1.5 µg/mL (≈ 4.84 µM). Also, the inhibition entry in [17] was “Active”.

On to `Cc1nn(C)c([N-]C(=O)Cc2ccccc2)c1[N+]#N`, for which the MIC in [1] amounted to 3.1 µg/mL (≈ 12.1 µM); in [2] it was 3.1 µg/mL (≈ 12.1 µM); in assay [3], 6.2 µg/mL (≈ 24.3 µM); in assay [4], 3.1 µg/mL (≈ 12.1 µM); in [5], 3.1 µg/mL (≈ 12.1 µM); in assay [6], 6.2 µg/mL (≈ 24.3 µM). In addition, the MIC in assay [7] was found to be 6.2 µg/mL (≈ 24.3 µM); in assay [8], 1.5 µg/mL (≈ 5.88 µM); in assay [9], 1.5 µg/mL (≈ 5.88 µM). In addition, the inhibition entry in assay [18] and in assay [19] was “inactive” throughout. The inhibition at 3.1 µg/mL in [20] was 45.7%.

As to `CCCCOc1ccc(NC(=O)[N-]c2c([N+]#N)c(C)nn2C)c([N+](=O)[O-])c1`, the MIC in [1], in assay [2], in assay [3], in assay [4], in assay [5] and in [6] was above 50 µg/mL throughout. The MIC in assay [7], in assay [8] and in assay [9] was above 50 µg/mL throughout.

Turning to `Cc1nn(C)c([N-]C(=O)Nc2ccc(Cl)cc2)c1[N+]#N`, the MIC amounted to 12.5 µg/mL (≈ 43 µM) in assay [1]; 6.2 µg/mL (≈ 21.3 µM) in assay [2]; 25 µg/mL (≈ 86 µM) in [3]; 6.2 µg/mL (≈ 21.3 µM) in [4]; 25 µg/mL (≈ 86 µM) in [5]; 6.2 µg/mL (≈ 21.3 µM) in assay [6]. For the same compound, the MIC was determined as 12.5 µg/mL (≈ 43 µM) in [7], 6.2 µg/mL (≈ 21.3 µM) in [8] and 3.1 µg/mL (≈ 10.7 µM) in assay [9].

For the compound `COc1ccc(CC(=O)[N-]c2c([N+]#N)c(C)nn2C)cc1`, the MIC in assay [1] was 6.2 µg/mL (≈ 21.7 µM); in assay [2], 3.1 µg/mL (≈ 10.9 µM); in [3], 6.2 µg/mL (≈ 21.7 µM); in assay [4], 6.2 µg/mL (≈ 21.7 µM); in assay [5], 6.2 µg/mL (≈ 21.7 µM); in [6] it was 6.2 µg/mL (≈ 21.7 µM). The values for the MIC in assay [7], in assay [8] and in assay [9] were 6.2 µg/mL (≈ 21.7 µM), 6.2 µg/mL (≈ 21.7 µM) and 25 µg/mL (≈ 87.6 µM), respectively. In addition, the inhibition at 3.1 µg/mL in assay [18] was found to be 45.7%; in [19], 25%; in assay [20], 38%.

Regarding `Cc1nn(C)c([N-]C(=O)Nc2ccc(Cl)c(Cl)c2)c1[N+]#N`, the MIC is 3.1 µg/mL (≈ 9.53 µM) in assay [1]; 3.1 µg/mL (≈ 9.53 µM) in [2]; 6.2 µg/mL (≈ 19.1 µM) in assay [3]; 6.2 µg/mL (≈ 19.1 µM) in assay [4]; 6.2 µg/mL (≈ 19.1 µM) in assay [5]; 6.2 µg/mL (≈ 19.1 µM) in [6]. The MIC in [7] came out at 3.1 µg/mL (≈ 9.53 µM); in assay [8], 6.2 µg/mL (≈ 19.1 µM); in assay [9], 25 µg/mL (≈ 76.9 µM).

In the case of `Cc1nn(C)c([N-]C(=O)Nc2ccc(OCc3ccccc3)cc2[N+](=O)[O-])c1[N+]#N`, the MIC in [1], in assay [2], in [3], in assay [4], in assay [5] and in assay [6] was above 50 µg/mL throughout. The MIC in [7], in assay [8] and in assay [9] was above 50 µg/mL throughout.

For the compound `COc1ccc(NC(=O)[N-]c2c([N+]#N)c(C)nn2C)c([N+](=O)[O-])c1`, the MIC in assay [1], in [2], in assay [3], in [4], in [5] and in [6] was above 50 µg/mL each time. Also, the minimum inhibitory concentration (MIC) in [7], in assay [8] and in assay [9] was above 50 µg/mL each time.

Turning to `Cc1nn(C)c([N-]C(=O)Nc2ccc([N+](=O)[O-])cc2)c1[N+]#N`, the MIC is 100 µg/mL (≈ 332 µM) in assay [1]; above 100 µg/mL in assay [2]; 3.1 µg/mL (≈ 10.3 µM) in assay [3]; 6.2 µg/mL (≈ 20.6 µM) in assay [4]; 6.2 µg/mL (≈ 20.6 µM) in [5]; 6.2 µg/mL (≈ 20.6 µM) in assay [6]. Further, the MIC in assay [7], in [8] and in assay [9] was 3.1 µg/mL (≈ 10.3 µM) each time.

Turning to `Cc1nn(C)c([N-]C(=O)Cc2ccc(Cl)cc2)c1[N+]#N`, the MIC in [1] was determined as 3.1 µg/mL (≈ 10.7 µM); in assay [2] it was 6.2 µg/mL (≈ 21.4 µM); in [3] it was 12.5 µg/mL (≈ 43.1 µM); in assay [4], 25 µg/mL (≈ 86.3 µM); in [5] it was 6.2 µg/mL (≈ 21.4 µM); in assay [6], 25 µg/mL (≈ 86.3 µM). The MIC in assay [7] is 12.5 µg/mL (≈ 43.1 µM); in assay [8] it was 1.5 µg/mL (≈ 5.18 µM); in [9], 50 µg/mL (≈ 173 µM).

Consider `Cc1nn(C)c([N-]C(=O)c2ccc(Cl)cc2)c1[N+]#N`, for which the MIC was 1.5 µg/mL (≈ 5.44 µM) in [10], 2 µg/mL (≈ 7.25 µM) in assay [13], 1.5 µg/mL (≈ 5.44 µM) in [14] and 1.5 µg/mL (≈ 5.44 µM) in assay [15]. In addition, the inhibition at 25 µg/mL in assay [11], in assay [12] and in assay [16] was 69.7% throughout.

As for `CO[C@H]1/C=C/O[C@@]2(C)Oc3c(C)c(O)c4c(O)c(c(/C=N/N5CCN(C)CC5)c(O)c4c3C2=O)NC(=O)/C(C)=C\C=C\[C@H](C)[C@H](O)[C@@H](C)[C@@H](O)[C@@H](C)[C@H](OC(C)=O)[C@@H]1C` [RIFAMPIN], the MIC in [1] was determined as 1.25 µg/mL (≈ 1.52 µM); in assay [2], 0.07 µg/mL (≈ 0.0851 µM); in assay [3] it was 0.07 µg/mL (≈ 0.0851 µM); in assay [4], 0.015 µg/mL (≈ 0.0182 µM); in [5], 0.015 µg/mL (≈ 0.0182 µM); in assay [21] it was 0.008 µg/mL (≈ 0.00972 µM). Also, the MIC in assay [6] came out at 0.015 µg/mL (≈ 0.0182 µM); in assay [7] it was 0.6 µg/mL (≈ 0.729 µM); in assay [8] it was 0.015 µg/mL (≈ 0.0182 µM); in assay [9], 0.3 µg/mL (≈ 0.365 µM).

Broadly, the MIC is the least concentration at which growth counts as inhibited. High values mean weaker potency, low ones greater potency. What is called inhibition is the share of the control response that was lost under treatment.
